# Measured values collected from several papers.
# Lines come from different studies, so protocols differ. pEC50, pIC50, pKi: −log10 of the molar value.
# DRD3: D(3) dopamine receptor (DRD3, Homo sapiens, UniProt P35462)
# GLP1R: Glucagon-like peptide 1 receptor (GLP1R, Homo sapiens, UniProt P43220)
SMILES,target,test,setting,measurement,result
CC(CCc1ccccc1)NC(C)C(O)c1ccc(O)cc1 (centres unmarked),DRD3,"ligand displacement, radioligand",,pIC50,5.89
CC[C@H](C)[C@H](NC(=O)[C@H](Cc1ccccc1)NC(=O)[C@H](CC(=O)O)NC(=O)[C@H](CCCCN)NC(=O)[C@H](C)NC(=O)[C@H](C)NC(=O)[C@H](CCC(N)=O)NC(=O)CNC(=O)[C@H](CCC(=O)O)NC(=O)[C@H](CC(C)C)NC(=O)[C@H](Cc1ccc(O)cc1)NC(=O)[C@H](CO)NC(=O)[C@H](CO)NC(=O)[C@@H](NC(=O)[C@H](CC(=O)O)NC(=O)[C@H](CO)NC(=O)[C@@H](NC(=O)[C@H](Cc1ccc(O)cc1)NC(=O)[C@@H](NC(=O)CNC(=O)[C@H](CC(=O)O)NC(=O)[C@H](C)NC(=O)[C@@H](N)Cc1c[nH]cn1)[C@@H](C)O)[C@@H](C)O)[C@@H](C)CC)C(=O)N[C@@H](C)C(=O)N[C@@H](Cc1c[nH]c2ccccc12)C(=O)N[C@@H](CC(C)C)C(=O)N[C@@H](CCSC)C(=O)N[C@@H](CC(N)=O)C(=O)NCC(=O)N[C@@H](CCCNC(=N)N)C(=O)NCC(=O)O,GLP1R,"reporter gene, agonist, luciferase",,pEC50,9.23
COc1cc(N)c(Cl)cc1C(=O)NC1CCN(CCCOc2ccc(F)cc2)CC1OC (centres unmarked),DRD3,"ligand displacement, radioligand",,pIC50,5.20
CC(C)[C@H](NC(=O)[C@@H]1CSSC(C)(C)[C@H](NC(=O)[C@@H](N)CC(=O)O)C(=O)N[C@@H](Cc2ccccc2)C(=O)N[C@H](Cc2c[nH]c3ccccc23)C(=O)N[C@@H](CCCN)C(=O)N[C@@H](Cc2ccc(N)cc2)C(=O)N1)C(=O)O,"Urotensin-2 receptor (UTS2R, Homo sapiens, UniProt Q9UKP6)","ligand displacement, radioligand",cell membranes,pKi,8.57
CC(C)[C@@H](Nc1nc(Cl)nc2c1ncn2[C@H]1[C@H](O)[C@H](O)[C@]2(CN)C[C@H]12)C1CC1,DRD3,"ligand displacement, radioligand",,pKi,5.46
C[C@@H](NC(=O)[C@@H](N)Cc1ccc(O)cc1)C(=O)NCC(=O)N[C@@H](Cc1ccccc1)C(=O)N(C)CCC[C@@]1(c2ccc(F)cc2)OCc2cc(C#N)ccc21,DRD3,"ligand displacement, radioligand",,pKi,< 5.00
CC(C)[C@@H]1NC(=O)[C@H](CO)NC(=O)[C@H](CO)NC(=O)[C@H](CO)N(C)C(=O)[C@H](CC(=O)O)NC(=O)[C@H](CO)NC(=O)[C@H](Cc2ccccc2)NC(=O)CSC[C@@H](C(=O)NCC(N)=O)NC(=O)[C@H](CC(N)=O)NC(=O)[C@H](CCCNC(=N)N)NC(=O)[C@H](C)NC(=O)[C@H](Cc2ccc(-c3ccccc3)cc2)NC(=O)[C@H](CC(N)=O)NC(=O)[C@@H]2CCCN2C1=O,"Protein Mdm4 (MDM4, Homo sapiens, UniProt O15151)","ligand displacement, TR-FRET",,pIC50,< 5.00
CC(C)C[C@H](NC(=O)[C@H](Cc1c[nH]c2ccccc12)NC(=O)[C@H](C)NC(=O)[C@@H](NC(=O)[C@H](Cc1ccccc1)NC(=O)[C@H](CO)NC(=O)[C@H](CCC(N)=O)NC(=O)[C@H](C)NC(=O)[C@H](C)NC(=O)[C@H](CCC(N)=O)NC(=O)[C@H](CC(=O)O)NC(=O)[C@H](CCC(N)=O)NC(=O)[C@H](CC(C)C)NC(=O)[C@H](Cc1ccc(O)cc1)NC(=O)[C@H](CO)NC(=O)[C@H](CO)NC(=O)[C@@H](NC(=O)[C@H](CC(=O)O)NC(=O)[C@H](CO)NC(=O)[C@@H](NC(=O)[C@H](Cc1ccc(O)cc1)NC(=O)[C@@H](NC(=O)CNC(=O)[C@H](CCC(=O)O)NC(=O)[C@H](C)NC(=O)[C@@H](N)Cc1c[nH]cn1)[C@@H](C)O)[C@@H](C)O)C(C)C)C(C)C)C(=O)N[C@@H](CCCCN)C(=O)N[C@@H](CO)C(=O)NCC(=O)N[C@@H](CCC(N)=O)C(=O)N1CCC[C@H]1C(=O)O,GLP1R,"reporter gene, agonist, luciferase",,pEC50,7.53
CSCC[C@H](NC(=O)[C@H](CCC(=O)O)NC(=O)[C@@H]1CCCN1C(=O)[C@@H](NC(=O)[C@@H]1CCCN1)[C@@H](C)O)C(=O)N[C@@H](CCCNC(=N)N)C(=O)N[C@@H](CCC(=O)O)C(=O)N[C@@H](CCCCN)C(=O)N[C@@H](CC(C)C)C(=O)N[C@H]1CSSC[C@@H]2NC(=O)[C@@H](NC(=O)[C@H](CC(C)C)NC(=O)[C@@H](NC(=O)[C@H](CCC(N)=O)NC(=O)[C@H](CC(C)C)NC(=O)[C@H](CC(=O)O)NC(=O)[C@@H]3CCC(=O)N3)[C@@H](C)O)CSSC[C@H](NC(=O)CNC(=O)[C@H](CO)NC(=O)[C@H](CC(C)C)NC2=O)C(=O)N[C@@H]([C@@H](C)O)C(=O)N[C@@H](CCC(N)=O)C(=O)N[C@@H](CCC(N)=O)C(=O)N[C@@H](CC(=O)O)C(=O)N[C@@H](CC(C)C)C(=O)N[C@@H](CC(C)C)C(=O)N[C@@H]([C@@H](C)O)C(=O)N[C@@H](CC(C)C)C(=O)N[C@H](C(=O)N2CCC[C@H]2C(=O)N[C@@H](Cc2ccc(O)cc2)C(=O)O)CSSC[C@@H](C(=O)NCC(=O)NCC(=O)N2CCC[C@H]2C(=O)N[C@@H](CCCNC(=N)N)C(=O)N[C@@H](Cc2c[nH]c3ccccc23)C(=O)N[C@@H](CO)C(=O)N[C@H](C(=O)N[C@@H](CCC(=O)O)C(=O)N[C@@H](C)C(=O)O)[C@@H](C)O)NC(=O)[C@H](C(C)C)NC(=O)[C@H](CCCNC(=N)N)NC(=O)[C@H](C(C)C)NC(=O)[C@H](CC(C)C)NC(=O)[C@H](C)NC(=O)[C@H](CCCNC(=N)N)NC(=O)[C@H](C(C)C)NC(=O)[C@H](Cc2ccccc2)NC(=O)[C@H](Cc2c[nH]cn2)NC(=O)[C@H](Cc2c[nH]cn2)NC(=O)CNC1=O,"Relaxin receptor 2 (RXFP2, Homo sapiens, UniProt Q8WXD0)",ligand displacement in cells,,pKi,8.44
Cc1cc(O)cc(C)c1C[C@H](N)C(=O)N[C@H](C)C(=O)NCC(=O)N[C@@H](Cc1ccc(Cl)cc1)C(=O)N(C)CCC[C@@]1(c2ccc(F)cc2)OCc2cc(C#N)ccc21,DRD3,"ligand displacement, radioligand",,pKi,6.05
CCCc1cc2cc(-n3nc(C)c4c3CC(C)(C)CC4=O)cc(N[C@H]3CC[C@H](O)CC3)c2c(=O)[nH]1,"Heat shock protein 75 kDa, mitochondrial (TRAP1, Homo sapiens, UniProt Q12931)","ligand displacement, FP",,pIC50,< 4.30
O=C(O[C@@H]1Cc2c(O)cc(O)cc2O[C@@H]1c1cc(O)c(O)c(O)c1)c1cc(O)c(O)c(O)c1,"Maltase-glucoamylase (Homo sapiens, UniProt O43451)","enzyme activity, inhibitor",,pKi,5.23
O=C(Nc1cccc(-c2ccn3c(CC4CC4)nnc3c2C(F)(F)F)c1)c1ccc(S(=O)(=O)F)cc1,"Metabotropic glutamate receptor 5 (GRM5, Homo sapiens, UniProt P41594)","calcium signal, agonist",,pEC50,< 4.30
O=C(O)[C@H]1O[C@@H](Oc2cc(O)cc(/C=C/c3ccc(O)cc3)c2)[C@H](O)[C@@H](O)[C@@H]1O,"Cannabinoid receptor 1 (Cnr1, Mus musculus, UniProt P47746)","ligand displacement, radioligand",cell membranes,pKi,< 4.00
